Assay results pooled from the literature.
Each line is one published result; the experiments were not run side by side. In brackets after ≈: the same amount, converted by molar mass.

Compound | target or system | assay | test system | conditions | measurement | value
CC(C)C[C@H](NC(=O)OCc1ccccc1)C(=O)N1CCC[C@H]1C(=O)Nc1ccc(C#CC#Cc2ccc(NC(=O)[C@@H]3CCCN3C(=O)[C@H](CC(C)C)NC(=O)OCc3ccccc3)cc2)cc1 | Hepatitis C virus | viral replication, inhibitor, luciferase | Huh-5-2, GETYPE1B | 72 h, replicon | EC50 | > 10000 nM
CC(=O)OC[C@@]1(C)[C@H]2CC[C@@H]3CN(Cc4ccccc4)[C@@H](C4=CCOC4=O)C[C@H]3[C@]2(C)CC[C@H]1OC(C)=O | unidentified human coronavirus | cytopathic effect | MRC5 | 25 µM, 72 h | inhibition | 82.4%
COc1cc(Nc2nccc(-c3cnn4nc(OC)ccc34)n2)cc(C(F)(F)F)c1 | SK-N-FI | cell growth or viability, ATP luminescence | – | – | IC50 | 250 nM
Nc1nc(N)c2ncn([C@H]3O[C@H](CO)[C@@H](F)[C@@H]3F)c2n1 | Hepatitis C virus | viral replication, inhibitor | Huh-7 | replicon | EC50 | > 10000 nM
Cc1ccc(CN2C[C@H]3CC[C@@H]4[C@]5(C)COC(C)(C)O[C@@H]5CC[C@@]4(C)[C@@H]3C[C@@H]2C2=CCOC2=O)cc1 | unidentified human coronavirus | cytopathic effect | MRC5 | 25 µM, 72 h | inhibition | 98.8%
CC(C)C[C@H](NC(=O)[C@H](Cc1ccccc1)NC(=O)c1cnccn1)B(O)O | DLD-1 | cell growth or viability, ATP luminescence | – | – | IC50 | 14 nM
CC#CC(=O)N1CC[C@@H](n2cc(-c3ccc(Oc4c(F)cccc4F)cc3)c3c(N)n[nH]c(=O)c32)C1 | Z-138 | cell growth or viability, ATP luminescence | – | 72 h | GI50 | 6960 nM
CCOC(=O)N[C@@H](CC(C)C)C(=O)N1CCC[C@H]1C(=O)Nc1ccc(C#CC#Cc2ccc(NC(=O)[C@@H]3CCCN3C(=O)[C@H](CC(C)C)NC(=O)OCC)cc2)cc1 | Hepatitis C virus | viral replication, inhibitor, luciferase | Huh-5-2, GETYPE1B | 72 h, replicon | EC50 | 3210 nM
CCCCN1C[C@H]2CC[C@@H]3[C@](C)(COC(C)=O)[C@H](OC(C)=O)CC[C@@]3(C)[C@@H]2C[C@@H]1C1=CCOC1=O | unidentified human coronavirus | cytopathic effect | MRC5 | 25 µM, 72 h | inhibition | 54.7%
CCCCCCC/C=C/C(=O)N1C(=O)/C(=C(\O)C2CCNCC2)C(=O)C1CC(C)C (centres unmarked) | Proteus mirabilis | microbial growth | ATCC25933 | – | MIC | 200 µg/mL (≈ 478 µM)
COC(=O)N[C@H](C(=O)N1CCC[C@H]1c1nc(-c2ccc(-c3ccc(-c4c[nH]c([C@@H]5CCCN5C(=O)[C@@H](NC(=O)OC)C(C)C)n4)cc3)cc2)c[nH]1)C(C)C | Hepatitis C virus | viral replication, inhibitor, luciferase | Huh-5-2, GETYPE1B | 72 h, replicon | EC50 | 0.0266 nM
CC(C)CCN1C[C@H]2CC[C@@H]3[C@]4(C)COC(C)(C)O[C@@H]4CC[C@@]3(C)[C@@H]2C[C@@H]1C1=CCOC1=O | unidentified human coronavirus | cytopathic effect | MRC5 | 25 µM, 72 h | inhibition | 22%
C=CC(=O)N1CCC[C@@H](n2nc(-c3ccc(Oc4ccccc4)cc3)c3c(N)ncnc32)C1 | Granta-519 | cell growth or viability, ATP luminescence | – | 72 h | GI50 | 10300 nM
CCOC(=O)N[C@@H](CC(C)C)C(=O)N1CCC[C@H]1C(=O)Nc1cccc(C#CC#Cc2cccc(NC(=O)[C@@H]3CCCN3C(=O)[C@H](CC(C)C)NC(=O)OCC)c2)c1 | Hepatitis C virus | viral replication, inhibitor, luciferase | Huh-5-2, GETYPE1B | 72 h, replicon | EC50 | 0.0399 nM
